Laboratory results: ChEMBL document CHEMBL1123708, “Resolved cis- and trans-2-amino-5-methoxy-1-methyltetralins: central dopamine receptor agonists and antagonists” (1987)
Active and inactive are the calls of the source. No cut-off for these calls is given here.

Key:
[1] = tested on: Rattus norvegicus; experiment: Change in rectal temperature induced by DiPr-5,6-ADTN at a dose of 13 umol/kg of compound by subcutaneous administration; format: functional
Procedure, shortened: (§1)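 Rats received DiPr-5,6-ADTN (0.25 μmol/kg sc) 100 min and test compound sc 40 min before death. Rectal temperature change (°C) was recorded between 60 and 100 min after DiPr-5,6-ADTN. Values are mean ± SEM, n = 4, with Student's t test vs DiPr-5,6-ADTN alone.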

[2] = molecular target: T1, Dopamine receptor (Rattus norvegicus) (UniProt P25115+P19020+P30729+P18901+P61169); experiment: Ability to displace the Dopamine receptor agonist DiPr-5,6-ADTN from rat striatal binding sites in vivo at a dose of 13 uM/kg by subcutaneous administration; format: organism-based
[3] = tested on: Rattus norvegicus; experiment: In vivo DOPA accumulation in non pretreated rat striatum system by subcutaneous administration.; hr indicates 40-50% increase in limbic system after 52 umol/kg (sc); format: functional, organism-based
Procedure, shortened: (§2)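 Rats without pretreatment received test drug sc 65 min and NSD 1015 (100 mg/kg ip) 30 min before death, with saline controls. DOPA was measured in limbic or striatal tissue. Dose for half-maximal change was estimated from 4-5-dose curves (n = 3-5), maximal level as % of control.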

[4] = tested on: Rattus norvegicus; experiment: Induced locomotor stimulation in non pre-treated rats by 13 umol/kg s.c. administration.; format: functional
[5] = tested on: Rattus norvegicus; experiment: Locomotory activity was determined in non pretreated rats at a dose of 3.2 umol/kg by subcutaneous administration; format: functional
Procedure, shortened: (§3)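 Untreated rats received test drug sc 5 min before a 30-min session in photocell motility meters, with accumulated counts recorded. Activity is expressed as percent of saline controls, mean ± SEM, n = 3-5. Gross behaviour was observed through a semitransparent mirror. Differences from saline controls were assessed by Student's t test.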

[6] = tested on: Rattus norvegicus; experiment: Induced locomotor stimulation in non pre-treated rats by 52 umol/kg s.c. administration.; format: functional
[7] = tested on: Rattus norvegicus; experiment: In vivo DOPA accumulation in non pretreated rat limbic system by subcutaneous administration;. indicates 40-50% increase in limbic system after 52 umol/kg (sc); format: functional, organism-based; procedure, shortened: as §2
[8] = tested on: Rattus norvegicus; experiment: In vivo DOPA accumulation in non pre-treated rat striatal system following s.c. administration.; format: functional; conditions: sc; procedure, shortened: as §2
[9] = molecular target: T1, Dopamine receptor (Rattus norvegicus); experiment: In vivo displacement of DiPr-5,6-ADTN from Dopamine receptors in rat striatum; format: organism-based
[10] = tested on: Rattus norvegicus; experiment: Locomotory activity was determined in non pretreated rats at a dose of 52 umol/kg by subcutaneous administration; format: functional; procedure, shortened: as §3
[11] = tested on: Rattus norvegicus; experiment: In vivo DOPA accumulation in non pre-treated rat limbic system following s.c. administration.; format: functional; conditions: sc; procedure, shortened: as §2
[12] = tested on: Rattus norvegicus; experiment: Change in rectal temperature induced by DiPr-5,6-ADTN at a dose of 52 umol/kg of compound by subcutaneous administration; format: functional; procedure, shortened: as §1
[13] = molecular target: T1, Dopamine receptor (Rattus norvegicus); experiment: Ability to displace the Dopamine receptor agonist DiPr-5,6-ADTN from rat striatal binding sites in vivo at a dose of 52 umol/kg by subcutaneous administration; format: organism-based
[14] = tested on: Rattus norvegicus; experiment: ((+)-UH-232) induced locomotor stimulation was determined in non pretreated rats at a dose of 52 umol/kg by subcutaneous administration; format: functional
[15] = molecular target: T1, Dopamine receptor (Rattus norvegicus); experiment: Ability to displace the Dopamine receptor agonist DiPr-5,6-ADTN from rat striatal binding sites in vivo at a dose of 10 uM/kg by subcutaneous administration; format: organism-based
[16] = tested on: Rattus norvegicus; experiment: In vivo DOPA accumulation in reserpine pretreated rat striatum system by subcutaneous administration; I denotes inactive; format: functional, organism-based
Procedure, shortened: (§4)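 Rats received reserpine (5 mg/kg sc) 18 h, test drug sc 60 min and NSD 1015 (100 mg/kg ip) 30 min before death, with saline controls. Limbic or striatal DOPA was measured. Dose for half-maximal decrease was estimated from 4-7-dose curves (n = 3-5), minimal level as % of control.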

[17] = tested on: Rattus norvegicus; experiment: In vivo DOPA accumulation in reserpine pretreated rat limbic system by subcutaneous administration; I denotes inactive; format: functional, organism-based; procedure, shortened: as §4
[18] = tested on: Rattus norvegicus; experiment: Change in rectal temperature induced by DiPr-5,6-ADTN at a dose of 40 umol/kg of compound by subcutaneous administration; format: functional; procedure, shortened: as §1
[19] = molecular target: T1, Dopamine receptor (Rattus norvegicus); experiment: Ability to displace the Dopamine receptor agonist DiPr-5,6-ADTN from rat striatal binding sites in vivo at a dose of 40 uM/kg by subcutaneous administration; format: organism-based
[20] = tested on: Rattus norvegicus; experiment: Change in rectal temperature induced by DiPr-5,6-ADTN at a dose of 10 umol/kg of compound by subcutaneous administration; format: functional; procedure, shortened: as §1
[21] = tested on: Rattus norvegicus; experiment: Locomotory activity was determined in reserpine pretreated rats at a dose of 52 umol/kg by subcutaneous administration. Value is the accumulation counts/30 min; format: functional
Procedure, shortened: (§5)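 Rats were given reserpine 5 mg/kg sc 18 h beforehand, then test drug sc immediately before the activity session. Motor activity was recorded by photocells in motility meters as accumulated counts over 30 min, mean ± SEM, n = 3-4. Gross behaviour was watched for signs of stimulation. Reserpine-only controls were included.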

[22] = tested on: Rattus norvegicus; experiment: In vivo DOPA accumulation in non pretreated rat striatum system by subcutaneous administration; indicates 40-80% increase in limbic system after 52 umol/kg (sc); format: functional, organism-based; procedure, shortened: as §2
[23] = tested on: Rattus norvegicus; experiment: In vivo DOPA accumulation in non pretreated rat limbic system by subcutaneous administration; indicates 40-80% increase in limbic system after 52 umol/kg (sc); format: functional, organism-based; procedure, shortened: as §2
[24] = tested on: Rattus norvegicus; experiment: In vivo DOPA accumulation in reserpine pretreated rat striatum system by subcutaneous administration; denotes inactive; format: functional, organism-based; procedure, shortened: as §4
[25] = tested on: Rattus norvegicus; experiment: In vivo DOPA accumulation in non pretreated rat striatum system by subcutaneous administration; I denotes inactive; format: functional, organism-based; procedure, shortened: as §2
[26] = tested on: Rattus norvegicus; experiment: In vivo DOPA accumulation in non pretreated rat limbic system by subcutaneous administration; I denotes inactive; format: functional, organism-based; procedure, shortened: as §2
[27] = tested on: Rattus norvegicus; experiment: In vivo DOPA accumulation in non pretreated rat striatum system by subcutaneous administration; denotes inactive; format: functional, organism-based; procedure, shortened: as §2
[28] = molecular target: T1, Dopamine receptor (Rattus norvegicus); experiment: Ability to displace the Dopamine receptor agonist DiPr-5,6-ADTN from rat striatal binding sites in vivo at a dose of 52 uM/kg by subcutaneous administration; format: organism-based
[29] = tested on: Rattus norvegicus; experiment: Induced locomotor stimulation was determined in non pretreated rats at a dose of 52 uM/kg by subcutaneous administration; format: functional; procedure, shortened: as §3
[30] = tested on: Rattus norvegicus; experiment: In vivo DOPA accumulation in reserpine pretreated rat limbic system by subcutaneous administration; format: functional; conditions: sc; procedure, shortened: as §4
[31] = tested on: Rattus norvegicus; experiment: Locomotory activity was determined in reserpine pretreated rats at a dose of 204 umol/kg by subcutaneous administration. Value is the accumulation counts/30 min; format: functional; procedure, shortened: as §5
[32] = tested on: Rattus norvegicus; experiment: In vivo DOPA accumulation in reserpine pretreated rat striatum system by subcutaneous administration; format: functional; procedure, shortened: as §4
[33] = tested on: Rattus norvegicus; experiment: Locomotory activity was determined in non pretreated rats at a dose of 52 umol/kg by subcutaneous administration; I denotes inactive; format: functional; procedure, shortened: as §3
[34] = tested on: Rattus norvegicus; experiment: In vivo % increase in DOPA accumulation in non pretreated rat striatum system after 52 umol/kg (sc); I denotes inactive; format: functional, organism-based
[35] = tested on: Rattus norvegicus; experiment: In vivo % increase in DOPA accumulation in non pretreated rat limbic system after 52 umol/kg (sc); I denotes inactive; format: functional, organism-based

| SMILES | Body temp change [1] [°C] | Activity [4] [%] | Activity [5] [%] | Activity [6] [%] | ED50 [8] [µmol/kg] | Binding [9] [%] | ED50 [11] [µmol/kg] | also measured |
| --- | --- | --- | --- | --- | --- | --- | --- | --- |
| CCCCN[C@@H]1CCc2c(O)cccc2[C@@H]1C | -0.93 | 80 | 89 | 76 |  |  |  | Binding [2]: 46%; ED50 [3]: Weak activity; ED50 [7]: Weak activity |
| CCCCN[C@@H]1CCc2c(OC)cccc2[C@@H]1C |  | 82 | 113 |  | 20 | 76 | 18 | Temperature [1]: -0.25 °C; Activity [10]: 135% |
| C[C@H]1c2cccc(O)c2CC[C@H]1N(C)C | 1.48 | 11 | 76 | 1 | 3.4 | 39 | 5.5 |  |
| CN[C@@H]1CCc2c(OC)cccc2[C@@H]1C |  | 35 | 86 | 29 | 1.8 | 51 | 4.7 | Temperature [12]: 0.93 °C; Temperature [1]: -0.25 °C; Binding [13]: 20%; Activity [14]: 9% |
| CCCN(CCC)[C@@H]1CCc2c(O)cccc2[C@@H]1C |  |  | 110 | 102 | 9.4 |  | 110 | Binding [15]: 61%; ED50 [16]: inactive; ED50 [17]: inactive; Body temp change [18]: 1.7 °C; Binding [19]: 21%; Body temp change [20]: 1.7 °C; Activity [21]: 6 counts/30 min |
| CCCCN(CCCC)[C@@H]1CCc2c(O)cccc2[C@@H]1C | -0.43 | 89 |  | 82 |  |  |  | Binding [2]: 96%; ED50 [22]: Weak activity; ED50 [23]: Weak activity |
| CCCCN(CCCC)[C@H]1CCc2c(O)cccc2[C@H]1C | -0.7 | 87 |  |  |  |  |  | Binding [2]: 124%; ED50 [16]: inactive; ED50 [17]: inactive; Activity [21]: 6 counts/30 min |
| CCN(CC)[C@@H]1CCc2c(O)cccc2[C@@H]1C | 0.2 | 63 | 113 | 19 | 6.5 | 49 | 13 |  |
| CCCN[C@H]1CCc2c(OC)cccc2[C@H]1C |  |  | 113 |  |  |  |  | ED50 [24]: inactive; ED50 [25]: inactive; Activity [10]: 119%; ED50 [17]: inactive; Activity [21]: 12 counts/30 min; ED50 [26]: inactive |
| CN[C@@H]1CCc2c(O)cccc2[C@@H]1C |  | 73 | 143 |  | 7.5 | 54 | 5.5 | Temperature [1]: 0.15 °C; Activity [10]: 47% |
| CCCN(CCC)[C@@H]1CCc2c(O)cccc2[C@H]1C |  |  |  | 97 |  |  |  | ED50 [25]: inactive; ED50 [16]: inactive; ED50 [17]: inactive; ED50 [26]: inactive |
| COc1cccc2c1CC[C@@H](N)[C@H]2C |  | 88 | 136 |  | 4.2 | 83 | 4.4 | Temperature [1]: -1.33 °C; Activity [10]: 62% |
| CCCN[C@@H]1CCc2c(O)cccc2[C@@H]1C | 0.1 | 107 | 114 | 125 | 16 | 66 | 9 |  |
| CCN[C@@H]1CCc2c(O)cccc2[C@@H]1C | -0.5 | 95 | 83 | 62 | 6 | 64 | 15 |  |
| CCCCN(CCCC)[C@@H]1CCc2c(OC)cccc2[C@@H]1C | -0.27 | 96 |  | 96 |  |  |  | Binding [2]: 115%; ED50 [25]: inactive; ED50 [26]: inactive |
| CCN[C@@H]1CCc2c(OC)cccc2[C@@H]1C |  | 69 | 108 |  | 4.8 | 36 | 5.3 | Temperature [1]: 1.33 °C; Activity [10]: 60% |
| C[C@H]1c2cccc(O)c2CC[C@H]1N |  | 86 | 94 |  |  | 98 |  | Temperature [1]: -0.7 °C; ED50 [27]: inactive; Activity [10]: 97%; ED50 [26]: inactive |
| C[C@@H]1c2cccc(O)c2CC[C@@H]1N(C)C | 0.88 | 34 |  | 15 | 8.5 |  | 8.5 | Body temp change [12]: 1.82 °C; Binding [28]: 22%; Binding [2]: 63%; Activity [29]: 4%; ED50 [30]: 28 µmol/kg; Activity [31]: 7 counts/30 min; ED50 ([32]; sc): 25 µmol/kg |
| CCCN(CCC)[C@@H]1CCc2c(OC)cccc2[C@H]1C |  |  |  |  |  |  |  | ED50 [25]: inactive; ED50 [17]: inactive; Activity [33]: 88%; ED50 [32]: inactive; ED50 [26]: inactive |
| CCN(CC)[C@H]1CCc2c(O)cccc2[C@H]1C | 0.22 | 100 |  | 40 |  |  |  | Binding [2]: 70%; ED50 [34]: inactive; ED50 [35]: inactive; ED50 [30]: 1.4 µmol/kg; ED50 ([32]; sc): 1.6 µmol/kg; Activity [21]: 5 counts/30 min |
| CCCN(CCC)[C@H]1CCc2c(OC)cccc2[C@@H]1C |  |  |  | 82 |  |  |  | ED50 [25]: inactive; ED50 [16]: inactive; ED50 [17]: inactive; ED50 [26]: inactive |
